Test results: ChEMBL document CHEMBL1671781, “Discovery and biological characterization of (2R,4S)-1'-acetyl-N-{(1R)-1-[3,5-bis(trifluoromethyl)phenyl]ethyl}-2-(4-fluoro-2-methylphenyl)-N-methyl-4,4'-bipiperidine-1-carboxamide as a new potent and selective neurokinin 1 (NK1) receptor antagonist clinical candidate” (J Med Chem, 2011)
One block for each molecule: values may come before it. The source made the active and inactive calls. The calls are words filed in the database; no cut-off is given here.

Key:
Substance-P receptor = Substance-P receptor (Homo sapiens, UniProt P25103); assay: Displacement of [3H]SP from human NK1 receptor expressed in CHO cells by liquid scintillation counting; format: cell-based
Substance-P receptor, sequence (P25103 whole entry): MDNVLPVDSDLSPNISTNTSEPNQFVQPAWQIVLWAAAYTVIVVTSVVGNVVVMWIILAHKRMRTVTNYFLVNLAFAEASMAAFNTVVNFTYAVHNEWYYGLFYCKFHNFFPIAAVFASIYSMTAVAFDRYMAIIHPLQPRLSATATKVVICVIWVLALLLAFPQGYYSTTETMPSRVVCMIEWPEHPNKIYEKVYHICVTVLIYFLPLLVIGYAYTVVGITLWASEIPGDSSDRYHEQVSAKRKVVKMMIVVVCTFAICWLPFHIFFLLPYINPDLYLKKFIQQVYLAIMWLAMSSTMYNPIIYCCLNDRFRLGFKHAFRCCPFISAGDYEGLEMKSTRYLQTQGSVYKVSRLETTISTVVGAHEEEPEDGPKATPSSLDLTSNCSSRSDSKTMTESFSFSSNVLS

Meriones unguiculatus [1] = assay: Inhibition of GR73632-induced foot tapping in orally dosed Mongolian gerbil after 1 hr; format: functional; settings: po, read-out: ID50 (the source's name)
In short: (§1)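 GR73632 (3 pmol/5 μL) injected icv into the lateral ventricle of Mongolian gerbils; after 1 min recovery, hind foot tapping timed for 3 min (max 180 s). Oral compound or vehicle (10 mL/kg) given 1, 4, 8 or 24 h beforehand, at least seven animals per group.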

Meriones unguiculatus [2] = assay: Inhibition of GR73632-induced foot tapping in orally dosed Mongolian gerbil after 4 hrs; format: functional; settings: po, read-out: ID50 (the source's name); in short: as §1
[3] = Plasma clearance in dog at 0.5 mg/kg, iv; format: ADME, organism-based, Canis lupus familiaris; parameters: dose 0.5 mg/kg, route intravenous
In short: (§2)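 Dog (n = 6), cynomolgus monkey (n = 3) and marmoset (n = 3) received an iv bolus at 0.5 mg/kg and po gavage at 1 mg/kg. Serial blood samples taken, spun to plasma, and assayed after protein precipitation by HPLC-MS/MS; parameters derived from plasma concentrations.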

[4] = Half life in dog at 0.5 mg/kg, iv; format: ADME, organism-based, Canis lupus familiaris; parameters: dose 0.5 mg/kg, route intravenous; settings: in vivo; in short: as §2
[5] = Half life in rat at 1 mg/kg, iv and po; format: ADME, organism-based; parameters: dose 1 mg/kg, route oral; settings: in vivo
In short: (§3)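 Rats (n = 6) were dosed at 1 mg/kg iv bolus and po by gavage. Serial blood sampling; plasma obtained by centrifugation, then protein precipitation and HPLC-MS/MS quantitation. PK parameters calculated from plasma concentrations.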

[6] = Plasma clearance in mouse at 2 mg/kg, po; format: ADME, organism-based; parameters: dose 2 mg/kg, route oral
[7] = Plasma clearance in marmoset at 1 mg/kg, iv; format: ADME, organism-based, Callithrix jacchus; parameters: dose 1 mg/kg, route intravenous
[8] = Binding affinity to calcium channel L type benzodiazepine binding site
[9] = Plasma clearance in cynomolgus monkey at 1 mg/kg, iv; format: ADME, organism-based, Macaca fascicularis; parameters: dose 1 mg/kg, route intravenous
Meriones unguiculatus [10] = assay: Inhibition of GR73632-induced foot tapping in sc dosed Mongolian gerbil after 1 hr; format: functional; settings: read-out: ID50 (the source's name)
In short: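 Gerbil foot tapping model: icv GR73632 3 pmol/5 μL into the lateral ventricle, tapping recorded for 3 min after 1 min recovery. Compound given sc 1 h before agonist, seven animals per group.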

Rattus norvegicus = assay: Volume of distribution at steady state in rat at 1 mg/kg, iv and po; format: ADME, organism-based; parameters: dose 1 mg/kg, route oral; settings: in vivo; in short: as §3
[11] = Volume of distribution at steady state in cynomolgus monkey at 1 mg/kg, iv; format: ADME, organism-based, Macaca fascicularis; parameters: dose 1 mg/kg, route intravenous; settings: in vivo, read-out: Vdss
[12] = Half life in marmoset at 1 mg/kg, iv; format: ADME, organism-based, Callithrix jacchus; parameters: dose 1 mg/kg, route intravenous; settings: in vivo
Meriones unguiculatus [13] = assay: Antidepressant activity against po dosed Mongolian gerbil assessed as increase in social interaction time at 1 mg/kg, po (Rbv = 19+/-1.2seconds); format: functional
In short: (§4)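 Pairs of unfamiliar male Mongolian gerbils (50-70 g), matched for treatment, placed in arena centre; active social interaction (sniffing, following, partner grooming, wrestling) scored for 5 min. Dosing 1 h before test, po at 0.1, 0.3 and 1.0 mg/kg (10 mL/kg), randomized, 10 animals per group. One-way ANOVA with Dunnett's test or paired t test versus vehicle.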

[14] = Bioavailability in dog at 0.5 mg/kg, iv; format: ADME, organism-based, Canis lupus familiaris; settings: in vivo; in short: as §2
Mus musculus = assay: Volume of distribution at steady state in mouse at 2 mg/kg, po; format: ADME, organism-based; parameters: dose 2 mg/kg, route oral; settings: in vivo
Meriones unguiculatus [15] = assay: Toxicity in Mongolian gerbil assessed as locomotor activity at 1 mg/kg, po; format: functional, organism-based; parameters: dose 1 mg/kg
In short: (§5)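 Gerbil social interaction arena, po dosing 1 h pretest (0.1, 0.3, 1.0 mg/kg; 10 mL/kg; 10 per group). Abnormal behaviours noted during the 5 min session; sedation checked as locomotor activity scored by line crossing. Compared with vehicle by one-way ANOVA plus Dunnett's test or paired t test.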

[16] = Bioavailability in marmoset at 1 mg/kg, iv; format: ADME, organism-based, Callithrix jacchus; settings: in vivo
[17] = Oral bioavailability in mouse at 2 mg/kg; format: ADME, organism-based; settings: in vivo
In short: (§6)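 Mice given 1 mg/kg iv and 2 mg/kg po using a composite design, three animals per time point (n = 21 per arm). Blood collected at nominal times, plasma prepared by centrifugation and analysed by protein precipitation plus HPLC-MS/MS; parameters derived from plasma concentrations.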

Meriones unguiculatus [18] = assay: Inhibition of GR73632-induced foot tapping in orally dosed Mongolian gerbil after 8 hrs; format: functional; settings: po, read-out: ID50 (the source's name); in short: as §1
[19] = Volume of distribution at steady state in marmoset at 1 mg/kg, iv; format: ADME, organism-based, Callithrix jacchus; parameters: dose 1 mg/kg, route intravenous; settings: in vivo, read-out: Vdss
[20] = Binding affinity to sodium channel site 2
Meriones unguiculatus [21] = assay: Antidepressant activity against Mongolian gerbil assessed as increase in social interaction time at 0.3 to 1 mg/kg, po; format: functional, organism-based; in short: as §4
[22] = Oral bioavailability in rat at 1 mg/kg; format: ADME, organism-based; settings: in vivo; in short: as §3
[23] = Bioavailability in cynomolgus monkey at 1 mg/kg, iv; format: ADME, organism-based, Macaca fascicularis; settings: in vivo
[24] = Volume of distribution at steady state in dog at 0.5 mg/kg, iv; format: ADME, organism-based, Canis lupus familiaris; parameters: dose 0.5 mg/kg, route intravenous; settings: in vivo, read-out: Vdss; in short: as §2
Meriones unguiculatus [25] = assay: Inhibition of GR73632-induced foot tapping in orally dosed Mongolian gerbil after 24 hrs; format: functional; settings: po, read-out: ID50 (the source's name); in short: as §1
Meriones unguiculatus [26] = assay: Antidepressant activity against po dosed Mongolian gerbil assessed as increase in social interaction time; format: functional, organism-based; in short: as §4
[27] = Half life in mouse at 2 mg/kg, po; format: ADME, organism-based; parameters: dose 2 mg/kg, route oral; settings: in vivo; in short: as §6
[28] = Half life […] cynomolgus monkey at 1 mg/kg, iv; format: ADME, organism-based, Macaca fascicularis; parameters: dose 1 mg/kg, route intravenous; settings: in vivo
Meriones unguiculatus [29] = assay: Toxicity in Mongolian gerbil assessed as abnormal behavior at 0.3 to 1 mg/kg, po; format: organism-based; parameters: dose 0.3-1 mg/kg, route oral; settings: in vivo; in short: as §5
[30] = Binding affinity to calcium channel L type dihydropyridine binding site
[31] = target: Sigma non-opioid intracellular receptor 1 (Homo sapiens, UniProt Q99720); assay: Binding affinity to sigma 1 receptor
Sigma non-opioid intracellular receptor 1, sequence (Q99720 whole entry): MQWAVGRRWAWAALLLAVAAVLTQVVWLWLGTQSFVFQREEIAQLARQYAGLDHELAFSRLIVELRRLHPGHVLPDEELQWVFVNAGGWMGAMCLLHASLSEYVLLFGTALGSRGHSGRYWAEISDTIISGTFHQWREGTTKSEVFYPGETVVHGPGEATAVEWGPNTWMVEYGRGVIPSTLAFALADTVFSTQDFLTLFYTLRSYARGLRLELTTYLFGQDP

Ki (Substance-P receptor): 0.0794 nM
SMILES: Cc1cc(F)ccc1[C@H]1C[C@@H](N(C)C)CCN1C(=O)N(C)Cc1cc(C(F)(F)F)cc(C(F)(F)F)c1
ED50 (Meriones unguiculatus [1]): 0.26 mg/kg

Ki (Substance-P receptor): 0.24 nM
SMILES: Cc1cc(F)ccc1[C@H]1C[C@@H](N(C)C)CCN1C(=O)N(C)[C@H](C)c1cc(C(F)(F)F)cc(C(F)(F)F)c1
ED50 (Meriones unguiculatus [1]): 0.9 mg/kg

Ki (Substance-P receptor): 0.933 nM
SMILES: Cc1cc(F)ccc1[C@H]1C[C@H](N(C)C)CCN1C(=O)N(C)[C@H](C)c1cc(C(F)(F)F)cc(C(F)(F)F)c1

Ki (Substance-P receptor): 0.178 nM
SMILES: Cc1cc(F)ccc1[C@H]1C[C@@H](N2CCC2)CCN1C(=O)N(C)[C@H](C)c1cc(C(F)(F)F)cc(C(F)(F)F)c1

Ki (Substance-P receptor): 0.646 nM
SMILES: Cc1cc(F)ccc1[C@H]1C[C@H](N2CCC2)CCN1C(=O)N(C)[C@H](C)c1cc(C(F)(F)F)cc(C(F)(F)F)c1

Ki (Substance-P receptor): 0.324 nM
SMILES: Cc1cc(F)ccc1[C@H]1C[C@@H](NC2CC2)CCN1C(=O)N(C)[C@H](C)c1cc(C(F)(F)F)cc(C(F)(F)F)c1
ED50 (Meriones unguiculatus [2]): 0.39 mg/kg

Ki (Substance-P receptor): 0.17 nM
SMILES: Cc1cc(F)ccc1[C@H]1C[C@@H](NC2CCC2)CCN1C(=O)N(C)[C@H](C)c1cc(C(F)(F)F)cc(C(F)(F)F)c1

Ki (Substance-P receptor): 0.209 nM
SMILES: COCCN[C@H]1CCN(C(=O)N(C)[C@H](C)c2cc(C(F)(F)F)cc(C(F)(F)F)c2)[C@@H](c2ccc(F)cc2C)C1

Continued, molecule first:

SMILES: Cc1cc(F)ccc1[C@H]1C[C@@H](N2CCC2)CCN1C(=O)N(C)Cc1cc(C(F)(F)F)cc(C(F)(F)F)c1
Ki (Substance-P receptor): 0.0813 nM
ED50 (Meriones unguiculatus [2]): 0.13 mg/kg

SMILES: Cc1cc(F)ccc1[C@H]1C[C@@H](N2CCCC2)CCN1C(=O)N(C)Cc1cc(C(F)(F)F)cc(C(F)(F)F)c1
Ki (Substance-P receptor): 0.275 nM
ED50 (Meriones unguiculatus [1]): 0.3 mg/kg

SMILES: Cc1cc(F)ccc1[C@H]1C[C@@H](N2CCCC2)CCN1C(=O)N(C)[C@H](C)c1cc(C(F)(F)F)cc(C(F)(F)F)c1
Ki (Substance-P receptor): 0.141 nM
ED50 (Meriones unguiculatus [1]): 0.92 mg/kg

SMILES: Cc1cc(F)ccc1[C@H]1C[C@H](N2CCCC2)CCN1C(=O)N(C)[C@H](C)c1cc(C(F)(F)F)cc(C(F)(F)F)c1
Ki (Substance-P receptor): 0.2 nM
ED50 (Meriones unguiculatus [2]): > 1 mg/kg

SMILES: CC(=O)N1CCN([C@H]2CCN(C(=O)N(C)Cc3cc(C(F)(F)F)cc(C(F)(F)F)c3)[C@@H](c3ccc(F)cc3C)C2)CC1
Ki (Substance-P receptor): 0.117 nM
ED50 (Meriones unguiculatus [1]): 0.09 mg/kg

SMILES: CC(=O)N1CCN([C@@H]2CCN(C(=O)N(C)[C@H](C)c3cc(C(F)(F)F)cc(C(F)(F)F)c3)[C@@H](c3ccc(F)cc3C)C2)CC1
ED50 (Meriones unguiculatus [1]): > 0.3 mg/kg

SMILES: CN[C@H]1CCN(C(=O)N(C)Cc2cc(C(F)(F)F)cc(C(F)(F)F)c2)[C@@H](c2ccc(F)cc2C)C1
Ki (Substance-P receptor): 0.2 nM

SMILES: CC(=O)N1CCN([C@H]2CCN(C(=O)N(C)[C@H](C)c3cc(C(F)(F)F)cc(C(F)(F)F)c3)[C@@H](c3ccc(F)cc3C)C2)CC1 [CASOPITANT]
clearance [3]: 10 mL/min/kg
half-life [4]: 4.5 h
half-life [5]: 1.8 h
CL/F [6]: 120 mL/min/kg
clearance [7]: 29 mL/min/kg
Ki [8]: 8780 nM
clearance [9]: 26 mL/min/kg
ED50 (Meriones unguiculatus [10]): 0.05 mg/kg
Vdss (Rattus norvegicus): 3.2 L/kg
Vd [11]: 3 L/kg
half-life [12]: 1.7 h
Time (Meriones unguiculatus [13]): 36.6 s
bioavailability [14]: 34%
Vdss (Mus musculus): 4 L/kg
Activity (Meriones unguiculatus [15]): Not toxic
bioavailability [16]: 14%
bioavailability [17]: 21%
ED50 (Meriones unguiculatus [18]): 0.19 mg/kg
Vd [19]: 3.1 L/kg
Ki [20]: 4220 nM
Activity (Meriones unguiculatus [21]): Active
bioavailability [22]: 8%
bioavailability [23]: 8%
Vd [24]: 1.9 L/kg
ED50 (Meriones unguiculatus [25]): 1.1 mg/kg
Activity (Meriones unguiculatus [26]): Dose-dependent effect
ED50 (Meriones unguiculatus [1]): 0.08 mg/kg
half-life [27]: 1.1 h
half-life [28]: 2.1 h
Activity (Meriones unguiculatus [29]): Non-toxic
Ki [30]: 6580 nM
Ki [31]: 2980 nM

SMILES: Cc1cc(F)ccc1[C@H]1CNCCN1C(=O)N(C)[C@H](C)c1cc(C(F)(F)F)cc(C(F)(F)F)c1 [VESTIPITANT]
ED50 (Meriones unguiculatus [1]): 0.014 mg/kg
